Measured values: ChEMBL document CHEMBL1955770, “Inhibition of S/G2 phase CDK4 reduces mitotic fidelity” (J Biol Chem, 2006)

Assays:
[1] = target: Vascular endothelial growth factor receptor 2 (Homo sapiens) (UniProt P35968); experiment: Inhibition of VEGFR2 at 1 uM
[2] = target: 3-phosphoinositide-dependent protein kinase 1 (Homo sapiens) (UniProt O15530); experiment: Inhibition of PDPK1 at 1 uM
[3] = target: Calcium/calmodulin-dependent protein kinase kinase 1 (Homo sapiens) (UniProt Q8N5S9); experiment: Inhibition of CAMKK1 at 1 uM
[4] = target: Ephrin type-A receptor 5 (Homo sapiens) (UniProt P54756); experiment: Inhibition of EPHA5 at 1 uM
[5] = target: Activated CDC42 kinase 1 (Homo sapiens) (UniProt Q07912); experiment: Inhibition of ACK1 at 1 uM
How it was run: (§1)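 Competition binding screen across a kinase panel with compound at 1 μM. Read-out is % competition. Kinases not hit at this concentration were scored '<50'. No Kd was determined for hits.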

[6] = target: Cyclin-G-associated kinase (Homo sapiens) (UniProt O14976); experiment: Inhibition of GAK at 1 uM
[7] = target: Tyrosine-protein kinase Fer (Homo sapiens) (UniProt P16591); experiment: Inhibition of FER at 1 uM
[8] = target: Insulin-like growth factor 1 receptor (Homo sapiens, UniProt P08069); experiment: Inhibition of IGF1R at 1 uM
[9] = target: Aurora kinase C (Homo sapiens) (UniProt Q9UQB9); experiment: Inhibition of AURKC at 1 uM; how it was run: as §1
[10] = target: Serine/threonine-protein kinase PLK4 (Homo sapiens) (UniProt O00444); experiment: Inhibition of PLK4 at 1 uM
[11] = target: Serine/threonine-protein kinase STK11 (Homo sapiens) (UniProt Q15831); experiment: Inhibition of STK11 at 1 uM
[12] = target: LIM domain kinase 1 (Homo sapiens) (UniProt P53667); experiment: Inhibition of LIMK1 at 1 uM
[13] = target: Calcium/calmodulin-dependent protein kinase type II subunit delta (Homo sapiens) (UniProt Q13557); experiment: Inhibition of CAMK2D at 1 uM; how it was run: as §1
[14] = target: RAC-alpha serine/threonine-protein kinase (Homo sapiens) (UniProt P31749); experiment: Inhibition of AKT1 at 1 uM; how it was run: as §1
[15] = target: Focal adhesion kinase 1 (Homo sapiens) (UniProt Q05397); experiment: Inhibition of PTK2 at 1 uM
[16] = target: Death-associated protein kinase 3 (Homo sapiens) (UniProt O43293); experiment: Inhibition of DAPK3 at 1 uM
[17] = target: Serine/threonine-protein kinase PAK 3 (Homo sapiens) (UniProt O75914); experiment: Inhibition of PAK3 at 1 uM
[18] = target: Ephrin type-B receptor 4 (Homo sapiens) (UniProt P54760); experiment: Inhibition of EPHB4 at 1 uM
[19] = target: Tyrosine-protein kinase FRK (Homo sapiens) (UniProt P42685); experiment: Inhibition of FRK at 1 uM
[20] = target: Platelet-derived growth factor receptor alpha (Homo sapiens) (UniProt P16234); experiment: Inhibition of PDGFRA at 1 uM
[21] = target: Mitogen-activated protein kinase kinase kinase kinase 5 (Homo sapiens) (UniProt Q9Y4K4); experiment: Inhibition of MAP4K5 at 1 uM
[22] = target: Ephrin type-A receptor 3 (Homo sapiens) (UniProt P29320); experiment: Inhibition of EPHA3 at 1 uM
[23] = target: Tyrosine-protein kinase SYK (Homo sapiens) (UniProt P43405); experiment: Inhibition of SYK at 1 uM
[24] = target: Casein kinase II subunit alpha (Homo sapiens) (UniProt P68400); experiment: Inhibition of CSNK2A1 at 1 uM
[25] = target: Aurora kinase A (Homo sapiens) (UniProt O14965); experiment: Inhibition of AURKA at 1 uM; how it was run: as §1
[26] = target: Mitogen-activated protein kinase kinase kinase 4 (Homo sapiens) (UniProt Q9Y6R4); experiment: Inhibition of MAP3K4 at 1 uM
[27] = target: Tyrosine-protein kinase Fgr (Homo sapiens) (UniProt P09769); experiment: Inhibition of FGR at 1 uM
[28] = target: Tyrosine-protein kinase HCK (Homo sapiens) (UniProt P08631); experiment: Inhibition of HCK at 1 uM
[29] = target: Tyrosine-protein kinase Yes (Homo sapiens) (UniProt P07947); experiment: Inhibition of YES at 1 uM
[30] = target: Serine/threonine-protein kinase ULK3 (Mus musculus) (UniProt Q3U3Q1); experiment: Inhibition of mouse ULK3 at 1 uM
[31] = target: Vascular endothelial growth factor receptor 3 (Homo sapiens) (UniProt P35916); experiment: Inhibition of FLT4 at 1 uM
[32] = target: Tyrosine-protein kinase JAK2 (Homo sapiens) (UniProt O60674); experiment: Inhibition of JAK2(Kin.Dom.2) at 1 uM
[33] = target: AP2-associated protein kinase 1 (Homo sapiens) (UniProt Q2M2I8); experiment: Inhibition of AAK1 at 1 uM
[34] = target: Proto-oncogene tyrosine-protein kinase ROS (Homo sapiens) (UniProt P08922); experiment: Inhibition of ROS1 at 1 uM
[35] = target: Tyrosine-protein kinase Blk (Homo sapiens) (UniProt P51451); experiment: Inhibition of BLK at 1 uM; how it was run: as §1
[36] = target: Mitogen-activated protein kinase 10 (Homo sapiens) (UniProt P53779); experiment: Inhibition of JNK3 at 1 uM
[37] = target: STE20-like serine/threonine-protein kinase (Homo sapiens) (UniProt Q9H2G2); experiment: Inhibition of SLK at 1 uM
[38] = target: Mitogen-activated protein kinase 14 (Homo sapiens) (UniProt Q16539); experiment: Inhibition of p38-alpha at 1 uM
[39] = target: Dual specificity protein kinase CLK4 (Homo sapiens) (UniProt Q9HAZ1); experiment: Inhibition of CLK4 at 1 uM
[40] = target: Serine/threonine-protein kinase Nek9 (Homo sapiens) (UniProt Q8TD19); experiment: Inhibition of NEK9 at 1 uM
[41] = target: Tyrosine-protein kinase ABL1 (Homo sapiens) (UniProt P00519); experiment: Inhibition of ABL1 at 1 uM
[42] = target: Calcium/calmodulin-dependent protein kinase type II subunit gamma (Homo sapiens) (UniProt Q13555); experiment: Inhibition of CAMK2G at 1 uM
How it was run: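 Competition binding screen against a kinase panel, compound tested at a single concentration of 1 μM. Read-out is % competition, where higher scores mark stronger hits. Kinases not hit in the primary screen are reported as '<50'. No Kd values were determined.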

[43] = target: Tyrosine-protein kinase CSK (Homo sapiens) (UniProt P41240); experiment: Inhibition of CSK at 1 uM
[44] = target: Receptor-type tyrosine-protein kinase FLT3 (Homo sapiens) (UniProt P36888); experiment: Inhibition of FLT3 at 1 uM
[45] = target: Dual specificity protein kinase CLK2 (Homo sapiens) (UniProt P49760); experiment: Inhibition of CLK2 at 1 uM
[46] = target: RAF proto-oncogene serine/threonine-protein kinase (Homo sapiens) (UniProt P04049); experiment: Inhibition of RAF1 at 1 uM

Chain of LIM domain kinase 1 (Homo sapiens) (P53667 whole entry, looked up, the tested form may be a part): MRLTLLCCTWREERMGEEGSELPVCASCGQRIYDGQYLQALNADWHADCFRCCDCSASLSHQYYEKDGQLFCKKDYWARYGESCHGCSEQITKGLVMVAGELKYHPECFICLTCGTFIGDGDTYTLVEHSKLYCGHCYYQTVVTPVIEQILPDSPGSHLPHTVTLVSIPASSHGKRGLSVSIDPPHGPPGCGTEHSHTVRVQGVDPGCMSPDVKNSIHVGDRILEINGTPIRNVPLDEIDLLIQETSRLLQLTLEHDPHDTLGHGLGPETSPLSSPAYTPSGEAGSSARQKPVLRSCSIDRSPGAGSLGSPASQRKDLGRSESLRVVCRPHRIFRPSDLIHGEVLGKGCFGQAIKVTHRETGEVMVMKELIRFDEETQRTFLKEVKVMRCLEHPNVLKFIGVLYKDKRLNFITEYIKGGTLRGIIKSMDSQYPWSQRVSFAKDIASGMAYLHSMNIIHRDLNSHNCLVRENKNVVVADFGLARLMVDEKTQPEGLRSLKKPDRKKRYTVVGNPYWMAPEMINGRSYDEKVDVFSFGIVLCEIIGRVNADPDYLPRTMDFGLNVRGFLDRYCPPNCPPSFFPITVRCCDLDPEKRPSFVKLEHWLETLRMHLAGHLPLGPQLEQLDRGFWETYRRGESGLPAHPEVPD
Chain of Tyrosine-protein kinase FRK (Homo sapiens) (P42685 whole entry): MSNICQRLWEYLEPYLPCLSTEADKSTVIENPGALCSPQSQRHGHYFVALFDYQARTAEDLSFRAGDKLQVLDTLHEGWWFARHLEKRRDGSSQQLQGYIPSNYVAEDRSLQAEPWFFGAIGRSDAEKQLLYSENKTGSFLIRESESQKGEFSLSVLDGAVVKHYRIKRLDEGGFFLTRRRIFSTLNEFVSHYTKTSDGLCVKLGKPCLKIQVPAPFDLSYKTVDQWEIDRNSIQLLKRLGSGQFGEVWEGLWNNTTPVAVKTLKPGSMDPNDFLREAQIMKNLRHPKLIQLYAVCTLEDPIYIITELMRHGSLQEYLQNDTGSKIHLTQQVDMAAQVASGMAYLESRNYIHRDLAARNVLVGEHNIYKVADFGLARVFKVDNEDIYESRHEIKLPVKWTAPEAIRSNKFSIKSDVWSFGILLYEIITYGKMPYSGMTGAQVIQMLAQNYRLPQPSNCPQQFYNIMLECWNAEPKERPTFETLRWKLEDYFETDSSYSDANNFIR
Chain of AP2-associated protein kinase 1 (Homo sapiens) (Q2M2I8 whole entry, looked up): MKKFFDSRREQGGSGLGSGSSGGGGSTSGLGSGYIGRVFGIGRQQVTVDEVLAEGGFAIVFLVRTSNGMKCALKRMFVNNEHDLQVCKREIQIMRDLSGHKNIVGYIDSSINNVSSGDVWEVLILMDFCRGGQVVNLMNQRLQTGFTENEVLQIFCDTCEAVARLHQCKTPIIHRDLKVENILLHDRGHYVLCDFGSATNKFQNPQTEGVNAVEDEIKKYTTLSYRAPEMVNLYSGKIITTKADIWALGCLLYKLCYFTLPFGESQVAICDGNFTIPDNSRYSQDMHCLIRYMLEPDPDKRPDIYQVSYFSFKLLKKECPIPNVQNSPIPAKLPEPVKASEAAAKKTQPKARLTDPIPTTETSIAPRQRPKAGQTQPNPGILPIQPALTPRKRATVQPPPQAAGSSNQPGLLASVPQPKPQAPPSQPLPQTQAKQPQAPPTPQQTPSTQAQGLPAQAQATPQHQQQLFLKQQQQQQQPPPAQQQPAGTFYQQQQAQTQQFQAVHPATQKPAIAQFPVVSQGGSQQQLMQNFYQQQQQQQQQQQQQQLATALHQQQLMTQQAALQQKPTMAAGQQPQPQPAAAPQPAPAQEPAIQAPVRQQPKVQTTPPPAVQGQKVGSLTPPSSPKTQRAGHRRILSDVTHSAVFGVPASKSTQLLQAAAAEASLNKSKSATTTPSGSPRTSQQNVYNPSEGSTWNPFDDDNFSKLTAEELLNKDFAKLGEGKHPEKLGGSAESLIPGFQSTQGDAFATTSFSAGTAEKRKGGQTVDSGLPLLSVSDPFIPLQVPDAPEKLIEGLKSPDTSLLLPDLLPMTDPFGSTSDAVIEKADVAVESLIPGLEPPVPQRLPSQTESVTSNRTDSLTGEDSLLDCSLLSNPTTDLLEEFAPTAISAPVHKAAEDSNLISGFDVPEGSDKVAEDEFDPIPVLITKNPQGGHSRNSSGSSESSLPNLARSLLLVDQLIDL
Chain of Serine/threonine-protein kinase Nek9 (Homo sapiens) (Q8TD19 whole entry): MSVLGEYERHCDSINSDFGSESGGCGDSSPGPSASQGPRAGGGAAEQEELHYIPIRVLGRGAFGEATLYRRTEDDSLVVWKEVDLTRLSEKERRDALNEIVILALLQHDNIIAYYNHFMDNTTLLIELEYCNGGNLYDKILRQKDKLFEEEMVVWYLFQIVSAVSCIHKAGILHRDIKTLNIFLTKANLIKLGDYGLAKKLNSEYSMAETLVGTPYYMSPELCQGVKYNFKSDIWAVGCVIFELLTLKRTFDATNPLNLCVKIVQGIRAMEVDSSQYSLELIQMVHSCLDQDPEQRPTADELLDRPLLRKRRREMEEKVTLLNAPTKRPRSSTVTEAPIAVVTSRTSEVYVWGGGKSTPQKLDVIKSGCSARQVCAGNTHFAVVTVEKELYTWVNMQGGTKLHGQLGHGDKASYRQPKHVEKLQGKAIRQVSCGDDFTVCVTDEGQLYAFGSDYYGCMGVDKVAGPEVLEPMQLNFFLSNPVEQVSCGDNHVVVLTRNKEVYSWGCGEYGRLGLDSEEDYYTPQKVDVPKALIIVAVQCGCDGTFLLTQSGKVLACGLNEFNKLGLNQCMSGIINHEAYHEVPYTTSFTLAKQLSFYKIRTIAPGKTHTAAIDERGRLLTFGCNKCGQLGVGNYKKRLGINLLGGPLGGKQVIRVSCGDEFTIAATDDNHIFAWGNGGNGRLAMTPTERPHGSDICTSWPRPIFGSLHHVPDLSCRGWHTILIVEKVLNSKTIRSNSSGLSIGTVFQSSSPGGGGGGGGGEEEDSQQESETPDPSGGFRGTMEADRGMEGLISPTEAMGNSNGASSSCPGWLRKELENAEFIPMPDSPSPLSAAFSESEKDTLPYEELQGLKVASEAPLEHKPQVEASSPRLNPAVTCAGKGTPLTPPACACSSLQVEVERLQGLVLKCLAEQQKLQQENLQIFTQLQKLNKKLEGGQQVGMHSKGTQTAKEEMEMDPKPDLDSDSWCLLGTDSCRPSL
Chain of Calcium/calmodulin-dependent protein kinase kinase 1 (Homo sapiens) (Q8N5S9 whole entry, looked up): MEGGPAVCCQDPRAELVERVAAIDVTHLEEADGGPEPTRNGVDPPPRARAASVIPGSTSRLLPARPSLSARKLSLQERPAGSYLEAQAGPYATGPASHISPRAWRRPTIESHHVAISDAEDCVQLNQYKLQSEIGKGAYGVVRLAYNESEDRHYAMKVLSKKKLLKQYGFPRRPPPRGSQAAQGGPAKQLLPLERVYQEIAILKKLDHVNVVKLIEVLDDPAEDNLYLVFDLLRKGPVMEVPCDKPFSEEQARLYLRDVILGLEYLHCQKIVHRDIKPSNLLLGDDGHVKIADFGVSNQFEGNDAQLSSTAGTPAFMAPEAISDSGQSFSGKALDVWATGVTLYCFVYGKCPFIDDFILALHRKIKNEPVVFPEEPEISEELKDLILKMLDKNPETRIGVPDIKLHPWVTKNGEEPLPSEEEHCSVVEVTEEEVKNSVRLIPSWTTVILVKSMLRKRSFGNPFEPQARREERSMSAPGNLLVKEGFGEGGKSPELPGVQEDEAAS
Chain of Tyrosine-protein kinase Fer (Homo sapiens) (P16591 whole entry, looked up): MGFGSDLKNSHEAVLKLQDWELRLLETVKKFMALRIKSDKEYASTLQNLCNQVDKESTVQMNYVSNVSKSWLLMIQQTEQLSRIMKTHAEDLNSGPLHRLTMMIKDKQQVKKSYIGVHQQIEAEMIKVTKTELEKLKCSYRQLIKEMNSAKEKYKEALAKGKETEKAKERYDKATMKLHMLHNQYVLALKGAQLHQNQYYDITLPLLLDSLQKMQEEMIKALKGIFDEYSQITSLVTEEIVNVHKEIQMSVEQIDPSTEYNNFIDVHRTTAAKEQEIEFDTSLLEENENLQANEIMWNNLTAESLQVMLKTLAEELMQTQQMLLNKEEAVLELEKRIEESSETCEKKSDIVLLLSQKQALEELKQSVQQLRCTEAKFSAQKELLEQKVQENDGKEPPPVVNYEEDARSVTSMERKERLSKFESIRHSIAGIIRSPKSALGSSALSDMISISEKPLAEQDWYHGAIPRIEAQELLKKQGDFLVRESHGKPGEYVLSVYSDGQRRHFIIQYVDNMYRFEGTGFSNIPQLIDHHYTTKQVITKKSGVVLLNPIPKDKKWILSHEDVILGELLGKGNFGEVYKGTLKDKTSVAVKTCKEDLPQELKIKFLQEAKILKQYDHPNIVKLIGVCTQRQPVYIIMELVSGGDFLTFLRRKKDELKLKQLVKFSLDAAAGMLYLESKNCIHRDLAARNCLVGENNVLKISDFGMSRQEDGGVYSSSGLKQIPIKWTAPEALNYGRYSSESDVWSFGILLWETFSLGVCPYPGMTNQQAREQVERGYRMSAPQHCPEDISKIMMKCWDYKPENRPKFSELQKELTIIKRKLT
Chain of Serine/threonine-protein kinase STK11 (Homo sapiens) (Q15831 whole entry, the tested form may be a part): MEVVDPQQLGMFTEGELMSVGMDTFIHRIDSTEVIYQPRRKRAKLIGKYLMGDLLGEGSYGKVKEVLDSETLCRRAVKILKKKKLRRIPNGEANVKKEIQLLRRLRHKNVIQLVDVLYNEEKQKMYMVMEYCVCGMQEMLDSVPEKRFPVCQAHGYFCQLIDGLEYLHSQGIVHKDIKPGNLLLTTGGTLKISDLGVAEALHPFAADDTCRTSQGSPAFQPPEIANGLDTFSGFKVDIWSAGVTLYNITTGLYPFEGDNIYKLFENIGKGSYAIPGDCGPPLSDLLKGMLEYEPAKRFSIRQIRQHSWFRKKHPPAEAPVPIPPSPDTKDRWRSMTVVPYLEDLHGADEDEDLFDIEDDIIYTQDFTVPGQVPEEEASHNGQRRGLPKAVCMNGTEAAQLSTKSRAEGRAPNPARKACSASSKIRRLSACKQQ

CN1CCN(c2ccc(Nc3nc(N)c(C(=O)c4ccc5c(c4)OCCO5)s3)cc2)CC1 gave an inhibition [1] of under 50%, an inhibition [2] of under 50% and an inhibition [3] of under 50%. For the same compound, the inhibition [4] was under 50%, the inhibition [5] was under 50% and the inhibition [6] was 100%. The inhibition [7] was under 50%, the inhibition [8] was under 50% and the inhibition [9] was under 50%. It also gave an inhibition [10] of under 50%, an inhibition [11] of under 50% and an inhibition [12] of under 50%. The inhibition [13] was under 50%, the inhibition [14] was under 50% and the inhibition [15] was under 50%. For the same compound, the inhibition [16] was under 50%, the inhibition [17] was under 50% and the inhibition [18] was under 50%. It also gave an inhibition [19] of under 50%, an inhibition [20] of under 50% and an inhibition [21] of under 50%. The inhibition [22] was under 50%, the inhibition [23] was under 50% and the inhibition [24] was under 50%. For the same compound, the inhibition [25] was under 50%, the inhibition [26] was under 50% and the inhibition [27] was under 50%. The inhibition [28] was under 50%, the inhibition [29] was under 50% and the inhibition [30] was under 50%. For the same compound, the inhibition [31] was under 50%, the inhibition [32] was under 50% and the inhibition [33] was 84%. For the same compound, the inhibition [34] was under 50%, the inhibition [35] was under 50% and the inhibition [36] was 66%. The inhibition [37] was 99%, the inhibition [38] was under 50% and the inhibition [39] was 97%. For the same compound, the inhibition [40] was under 50%, the inhibition [41] was under 50% and the inhibition [42] was under 50%. For the same compound, the inhibition [43] was under 50%, the inhibition [44] was under 50% and the inhibition [45] was 100%. The inhibition [46] was under 50%.
